{
  "source": "ChEMBL document CHEMBL4024790",
  "about": "(J Med Chem, 2018)",
  "key": {"[1]": {"species_on_record": "Rattus norvegicus"}, "[2]": {"assay": "1-octanol/phosphate buffer solution partition coefficient, log D of the compound at pH 7.4 after 1 hr by LC-MS/MS method", "format": "physicochemical"}, "[3]": {"system": "Rattus norvegicus", "assay": "Cardiotoxicity in rat at 5 to 250 mg/kg/day, po up to 15 days by microscopic method", "format": "toxicity, organism-based", "details": "in vivo, 360 h; call rule not given here", "in_short": "(§1)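 Exploratory rat toxicity study, oral dosing at 5, 50 and 250 mg/kg/day for up to 15 days, with microscopic examination of heart and vasculature and measurement of plasma and brain exposure.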"}, "[4]": {"system": "Rattus norvegicus", "assay": "Toxicity in rat assessed as effect on vasculature at 5 to 250 mg/kg/day, po up to 15 days by microscopic method", "format": "organism-based", "details": "in vivo, 360 h"}, "[5]": {"assay": "Apparent intrinsic clearance in human liver microsomes", "format": "ADME, microsome", "details": "read-out: CLH(app)"}, "[6]": {"molecular_target": "cGMP-specific 3',5'-cyclic phosphodiesterase (Homo sapiens, UniProt O76074)", "assay": "Inhibition of PDE5A1 (unknwon origin) using [3H]cGMP as substrate after 30 mins by SPA"}, "[7]": {"system": "Canis familiaris", "assay": "Cardiotoxicity in dog assessed as arteriopathy in arteries at >= 20 mg/kg/day, po for 14 days by microscopic method", "format": "toxicity, organism-based, Canis lupus familiaris", "details": "in vivo, 336 h"}, "[8]": {"system": "Brain", "assay": "Drug uptake in rat brain at 5 to 250 mg/kg/day, po up to 15 days by microscopic method", "format": "ADME, organism-based", "details": "in vivo, 360 h", "in_short": "as §1"}, "[9]": {"system": "Plasma", "assay": "Drug uptake in rat plasma at 5 to 250 mg/kg/day, po up to 15 days by microscopic method", "format": "ADME, organism-based", "details": "in vivo, 360 h", "in_short": "as §1"}, "[10]": {"assay": "Drug level in dog hepatocytes treated with 4-(azetidin-1-yl)-7-methyl-5-(1-methyl-5-(5-(trifluoromethyl)pyridin-2-yl)-1H-pyrazol-4-yl)imidazo[1,5-f][1,2,4]triazine at 1 to 50 uM after 1 hr by LC-MS/MS analysis", "format": "ADME, cell-based, Canis lupus familiaris, Hepatocyte", "in_short": "(§2)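 Rat, dog or human liver microsomes or hepatocytes (P450 0.35–0.5 µM final) incubated with compound at 1, 10 or 50 µM in 100 mM phosphate buffer with 1 mM NADP regenerating system, 37°C for 1 h; quenched with 4 volumes acetonitrile, centrifuged, supernatant evaporated, reconstituted in 5% aqueous acetonitrile and analysed by reversed-phase LC.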"}, "[11]": {"system": "Liver", "assay": "Drug level in human liver microsomes treated with 4-(azetidin-1-yl)-7-methyl-5-(1-methyl-5-(5-(trifluoromethyl)pyridin-2-yl)-1H-pyrazol-4-yl)imidazo[1,5-f][1,2,4]triazine at 1 to 50 uM after 1 hr by LC-MS/MS analysis", "format": "ADME, microsome", "in_short": "as §2"}, "[12]": {"assay": "Drug level in rat hepatocytes treated with 4-(azetidin-1-yl)-7-methyl-5-(1-methyl-5-(5-(trifluoromethyl)pyridin-2-yl)-1H-pyrazol-4-yl)imidazo[1,5-f][1,2,4]triazine at 1 to 50 uM after 1 hr by LC-MS/MS analysis", "format": "ADME, cell-based, Hepatocyte", "in_short": "as §2"}, "[13]": {"assay": "Drug level in human hepatocytes treated with 4-(azetidin-1-yl)-7-methyl-5-(1-methyl-5-(5-(trifluoromethyl)pyridin-2-yl)-1H-pyrazol-4-yl)imidazo[1,5-f][1,2,4]triazine at 1 to 50 uM after 1 hr by LC-MS/MS analysis", "format": "ADME, cell-based, Hepatocyte", "in_short": "as §2"}, "[14]": {"system": "Liver", "assay": "Drug level in rat liver microsomes treated with 4-(azetidin-1-yl)-7-methyl-5-(1-methyl-5-(5-(trifluoromethyl)pyridin-2-yl)-1H-pyrazol-4-yl)imidazo[1,5-f][1,2,4]triazine at 1 to 50 uM after 1 hr by LC-MS/MS analysis", "format": "ADME, microsome", "in_short": "as §2"}, "[15]": {"system": "Liver", "assay": "Drug level in dog liver microsomes treated with 4-(azetidin-1-yl)-7-methyl-5-(1-methyl-5-(5-(trifluoromethyl)pyridin-2-yl)-1H-pyrazol-4-yl)imidazo[1,5-f][1,2,4]triazine at 1 to 50 uM after 1 hr by LC-MS/MS analysis", "format": "ADME, Canis lupus familiaris, microsome", "in_short": "as §2"}, "[16]": {"system": "human MDR1", "assay": "Passive permeability from apical to basolateral side in MDCK cells expressing human MDR1", "format": "ADME, cell-based, Canis lupus familiaris", "details": "dog, read-out: permeability"}},
  "data": [
    {"compound": "Cn1ncc(-c2nn(C)c3ncnc(N4CCC4)c23)c1-c1ccc(C(F)(F)F)cc1", "values": [
      {"measurement": "fIC50", "setting": "[1]", "result": 11, "unit": "nM"},
      {"measurement": "logD at 1 h", "setting": "[2]", "result": 2.9}
    ]},
    {"compound": "Cc1nc(-c2cnn(C)c2-c2ccc(Cl)cn2)c2c(N3CCC3)ncnn12", "values": [
      {"measurement": "Activity", "setting": "[3]", "result": "Toxic"},
      {"measurement": "Activity", "setting": "[4]", "result": "Toxic"},
      {"measurement": "CLint scaled", "setting": "[5]", "result": 13, "unit": "mL/min/kg"},
      {"measurement": "logD at 1 h", "setting": "[2]", "result": 1.7}
    ]},
    {"compound": "Cc1nc(-c2cnn(C)c2-c2ccc(C(F)(F)F)cc2)c2c(N3CCC3)ncnn12", "values": [
      {"measurement": "CLint scaled", "setting": "[5]", "result": 93, "unit": "mL/min/kg"}
    ]},
    {"compound": "CCCc1nn(C)c2c(=O)nc(-c3cc(S(=O)(=O)N4CCN(CC)CC4)ccc3OCC)[nH]c12", "values": [
      {"measurement": "IC50", "setting": "[6]", "result": 8.9, "unit": "nM"}
    ]},
    {"compound": "CNc1ncnn2c(C)nc(-c3cnn(C)c3-c3ccc(C(F)(F)F)cc3)c12", "values": [
      {"measurement": "Activity", "setting": "[3]", "result": "Toxic"},
      {"measurement": "Activity", "setting": "[4]", "result": "Toxic"},
      {"measurement": "CLint scaled", "setting": "[5]", "result": 33, "unit": "mL/min/kg"},
      {"measurement": "logD at 1 h", "setting": "[2]", "result": 2.8}
    ]},
    {"compound": "CNc1ncnn2c(C)nc(-c3cnn(C)c3-c3ccc(C(F)(F)F)cn3)c12", "values": [
      {"measurement": "Activity", "setting": "[7]", "result": "Toxic"},
      {"measurement": "Activity", "setting": "[3]", "result": "Non-Toxic"},
      {"measurement": "Activity", "setting": "[4]", "result": "Non-Toxic"},
      {"measurement": "CLint scaled", "setting": "[5]", "result": 9.5, "unit": "mL/min/kg"},
      {"measurement": "logD at 1 h", "setting": "[2]", "result": 1.8},
      {"measurement": "Drug uptake", "setting": "[8]", "result": "Active"},
      {"measurement": "Drug uptake", "setting": "[9]", "result": "Active"}
    ]},
    {"compound": "Cc1nc(-c2cnn(C)c2-c2ccc(C(F)(F)F)cn2)c2c(N3CC(O)C3)ncnn12", "values": [
      {"measurement": "Drug metabolism", "setting": "[10]", "result": "Metabolite_Detected"},
      {"measurement": "Drug metabolism", "setting": "[11]", "result": "Metabolite_Detected"},
      {"measurement": "Drug metabolism", "setting": "[12]", "result": "Metabolite_Detected"},
      {"measurement": "Drug metabolism", "setting": "[13]", "result": "Metabolite_Detected"},
      {"measurement": "Drug metabolism", "setting": "[14]", "result": "Metabolite_Detected"},
      {"measurement": "Drug metabolism", "setting": "[15]", "result": "Metabolite_Detected"}
    ]},
    {"compound": "Cc1nc(-c2cnn(C)c2-c2ccc(C(F)(F)F)cn2)c2c(NCCC(=O)O)ncnn12", "values": [
      {"measurement": "Drug metabolism", "setting": "[10]", "result": "Metabolite_Detected"},
      {"measurement": "Papp A→B", "setting": "[16]", "result": 1.1, "unit": "×10⁻⁶ cm/s"},
      {"measurement": "Drug metabolism", "setting": "[11]", "result": "Metabolite_Detected"},
      {"measurement": "Drug metabolism", "setting": "[12]", "result": "Metabolite_Detected"},
      {"measurement": "Drug metabolism", "setting": "[13]", "result": "Metabolite_Detected"},
      {"measurement": "Drug metabolism", "setting": "[14]", "result": "Metabolite_Detected"},
      {"measurement": "Drug metabolism", "setting": "[15]", "result": "Metabolite_Detected"}
    ]}
  ]
}
